Results of several laboratories.
Lines come from different studies, so protocols differ. In brackets after ≈: the same amount, converted by molar mass.
MAP3K10: Mitogen-activated protein kinase kinase kinase 10 (MAP3K10, Homo sapiens, UniProt Q02779)
PIP4K2C: Phosphatidylinositol 5-phosphate 4-kinase type-2 gamma (PIP4K2C, Homo sapiens, UniProt Q8TBX8)
LCK: Tyrosine-protein kinase Lck (LCK, Homo sapiens, UniProt P06239)

C#Cc1cc(-c2cc(Nc3nc(N[C@@H](C)c4ccc(F)cn4)ncc3Cl)n[nH]2)ccc1C=O — inhibition (MAP3K10; enzyme activity; inhibitor; 0.2 µM): 54.5%
N[C@@H](CC(=O)O)C(=O)O — ΔTm (Electrogenic aspartate/glutamate antiporter SLC25A13, mitochondrial (SLC25A13, Homo sapiens, UniProt Q9UJS0); thermal stability; DSF; 1 mM): ~3 °C
C1=C/COCc2cc(ccc2OCCN2CCCC2)Nc2nccc(n2)-c2cccc(c2)COC/1 — remaining binding (Proto-oncogene tyrosine-protein kinase receptor Ret (RET, Homo sapiens, UniProt P07949, V804M); binding; 0.1 µM): 84%
CCCCC(=O)Nc1ccc(-c2ccc3ncn(CCF)c(=O)c3c2)cn1 — inhibition (PIP4K2C; binding; competition with immobilised ligand; 0.5 µM): 97.5%
CNC(=O)c1ccccc1Nc1nc(Nc2ccc(CO)cc2)ncc1Cl — remaining activity (LCK; enzyme activity; inhibitor; 1 µM): 1.89%
Cc1cc(O)c(-c2ccc([C@@H](C)CN(C)C)cc2)c2c1[nH]c(=O)c1sccc12 — inhibition (MAP3K10; enzyme activity; inhibitor; 0.1 µM): -11.7%
CCCCC(=O)Nc1ccc(-c2ccc3ncn(CCC)c(=O)c3c2)cn1 — remaining binding (Dual specificity mitogen-activated protein kinase kinase 4 (MAP2K4, Homo sapiens, UniProt P45985); binding; competition with immobilised ligand; 0.5 µM): 100%
COc1cccc2c(N3CCC(CCP(=O)(O)O)CC3)ncnc12 — residence time (Ectonucleotide pyrophosphatase/phosphodiesterase family member 1 (ENPP1, Homo sapiens, UniProt P22413); binding; SPR): 8.73 min
C#Cc1cnc(Nc2ccnc(CO)c2)nc1Nc1ccccc1S(C)(=O)=NC#N (stereo not shown) — remaining activity (LCK; enzyme activity; inhibitor; 1 µM): 14.6%
COc1cc(/C=N/NC(=S)NN=Cc2ccc([N+](=O)[O-])o2)ccc1Oc1ccnc2cc(Cl)ccc12 — IC20 (Aldo-keto reductase family 1 member B1 (AKR1B1, Homo sapiens, UniProt P15121); enzyme activity; inhibitor): 1.65 µg/mL (≈ 3.14 µM)
COc1ccc2oc(-c3ccc4nc(N)oc4c3)c/c(=N\c3ccccc3NC(=O)CCN)c2c1 — remaining binding (Serine/threonine-protein kinase 38 (STK38, Homo sapiens, UniProt Q15208); binding; 1 µM): 104%
CS(=O)(=NC#N)c1ccccc1Nc1nc(Nc2ccnc(CO)c2)ncc1Cl (stereo not shown) — remaining activity (LCK; enzyme activity; inhibitor; 1 µM): 41%
CCCC(=O)Nc1ccc(-c2ccc3ncn(CCC)c(=O)c3c2)cn1 — inhibition (PIP4K2C; binding; competition with immobilised ligand; 0.5 µM): 99.5%
